Results published in ChEMBL document CHEMBL1129264, “Mercaptoacyl dipeptides as orally active dual inhibitors of angiotensin-converting enzyme and neutral endopeptidase” (1996).
Blank lines part the entries; values can stand above or below the compound they belong to.

Key:
Assay type in all cases: organism-based
[1] = molecular target: T1, Angiotensin-converting enzyme (Rattus norvegicus) (UniProt P47820); assay: Compound was tested for plasma inhibition of Angiotensin I converting enzyme activity in the conscious rat. Expressed as Inhibition of AI pressor response at 4 hr at a dose of 13 mg/kg po; set-up: dose 13 mg/kg
T1 sequence (whole entry): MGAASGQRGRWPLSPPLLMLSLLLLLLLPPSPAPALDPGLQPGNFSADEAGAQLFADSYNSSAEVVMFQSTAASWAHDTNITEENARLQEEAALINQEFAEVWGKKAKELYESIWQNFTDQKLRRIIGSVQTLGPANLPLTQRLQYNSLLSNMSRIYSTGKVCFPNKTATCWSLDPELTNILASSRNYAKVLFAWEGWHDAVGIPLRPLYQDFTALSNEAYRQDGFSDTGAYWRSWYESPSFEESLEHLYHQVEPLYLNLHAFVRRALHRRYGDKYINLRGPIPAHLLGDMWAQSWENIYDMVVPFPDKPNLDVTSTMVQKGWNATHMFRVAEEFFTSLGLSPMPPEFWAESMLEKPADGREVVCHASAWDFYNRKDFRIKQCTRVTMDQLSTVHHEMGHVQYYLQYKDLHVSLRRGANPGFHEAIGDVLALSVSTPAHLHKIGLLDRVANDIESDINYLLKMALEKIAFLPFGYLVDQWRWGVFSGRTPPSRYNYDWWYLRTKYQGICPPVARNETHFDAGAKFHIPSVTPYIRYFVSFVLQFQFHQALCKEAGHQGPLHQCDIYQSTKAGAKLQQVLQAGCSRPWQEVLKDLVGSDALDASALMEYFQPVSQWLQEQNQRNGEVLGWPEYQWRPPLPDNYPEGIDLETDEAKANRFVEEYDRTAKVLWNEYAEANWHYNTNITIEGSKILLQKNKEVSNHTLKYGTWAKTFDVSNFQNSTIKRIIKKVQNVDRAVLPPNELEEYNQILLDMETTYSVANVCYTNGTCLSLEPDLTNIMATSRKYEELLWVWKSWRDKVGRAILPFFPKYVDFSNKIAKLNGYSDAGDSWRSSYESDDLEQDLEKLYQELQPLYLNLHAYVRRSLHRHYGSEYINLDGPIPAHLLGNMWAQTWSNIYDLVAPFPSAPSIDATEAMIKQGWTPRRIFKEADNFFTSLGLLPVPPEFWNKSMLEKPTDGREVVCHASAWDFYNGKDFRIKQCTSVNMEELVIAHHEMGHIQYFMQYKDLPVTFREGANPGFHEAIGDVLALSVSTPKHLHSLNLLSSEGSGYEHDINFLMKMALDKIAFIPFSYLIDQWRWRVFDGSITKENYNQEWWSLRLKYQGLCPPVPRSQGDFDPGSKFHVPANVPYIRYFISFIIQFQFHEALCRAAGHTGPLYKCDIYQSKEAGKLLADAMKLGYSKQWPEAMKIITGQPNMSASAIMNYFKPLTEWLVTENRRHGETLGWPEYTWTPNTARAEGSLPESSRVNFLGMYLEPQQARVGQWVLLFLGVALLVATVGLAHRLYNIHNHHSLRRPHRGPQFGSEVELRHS
Procedure, shortened: (§1)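 Male conscious normotensive Sprague-Dawley rats (275-390 g), fitted under methohexital (75 mg/kg ip) with femoral arterial and venous catheters for direct blood pressure. Next day, pressor responses to three angiotensin-I challenges (300 ng/kg iv) were recorded. Compound was then given po and AI challenge repeated at scheduled times. Each post-dose response was compared with the mean of the three initial responses.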

[2] = molecular target: T1, Angiotensin-converting enzyme (Rattus norvegicus); assay: Compound was tested for plasma inhibition of Angiotensin I converting enzyme activity in the conscious rat. Expressed as Inhibition of AI pressor response at 6 hr at a dose of 13 mg/kg po; set-up: dose 13 mg/kg; procedure, shortened: as §1
[3] = molecular target: T1, Angiotensin-converting enzyme (Rattus norvegicus); assay: Compound was tested for plasma inhibition of Angiotensin I converting enzyme activity in the conscious rat. Expressed as Inhibition of AI pressor response at 1 hr at a dose of 13 mg/kg po; set-up: dose 13 mg/kg; procedure, shortened: as §1
[4] = molecular target: T1, Angiotensin-converting enzyme (Rattus norvegicus); assay: Compound was tested for plasma inhibition of Angiotensin I converting enzyme activity in the conscious rat. Expressed as Inhibition of AI pressor response at 2 hr at a dose of 13 mg/kg po; set-up: dose 13 mg/kg; procedure, shortened: as §1
[5] = molecular target: T1, Angiotensin-converting enzyme (Rattus norvegicus); assay: Compound was tested for plasma inhibition of Angiotensin I converting enzyme activity in the conscious rat. Expressed as Inhibition of AI pressor response at 6 hr at a dose of 12.3 mg/kg po; set-up: dose 12.3 mg/kg
Procedure, shortened: (§2)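 Male conscious normotensive Sprague-Dawley rats (275-390 g), prepared under methohexital sodium (75 mg/kg ip) with femoral arterial and venous catheters. The next day, pressor responses to three angiotensin-I challenges (300 ng/kg iv) were recorded. Compound was then given orally and angiotensin-I challenges were repeated at set times. Percent inhibition is relative to the mean of the three baseline responses.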

[6] = molecular target: T1, Angiotensin-converting enzyme (Rattus norvegicus); assay: Compound was tested for plasma inhibition of Angiotensin I converting enzyme activity in the conscious rat. Expressed as Inhibition of AI pressor response at 1 hr at a dose of 12.3 mg/kg po; set-up: dose 12.3 mg/kg
Procedure, shortened: (§3)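 Male conscious normotensive Sprague-Dawley rats (275-390 g), given femoral arterial and venous catheters under methohexital sodium (75 mg/kg ip) anesthesia. Next day, pressor responses to three angiotensin-I challenges (300 ng/kg iv) recorded by direct arterial pressure. Compound then dosed orally, and AI challenge repeated at set times. Each post-dose response compared with the mean of the three baseline responses, giving % inhibition.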

[7] = molecular target: T1, Angiotensin-converting enzyme (Rattus norvegicus); assay: Compound was tested for plasma inhibition of Angiotensin I converting enzyme activity in the conscious rat. Expressed as Inhibition of AI pressor response at 4 hr at a dose of 12.3 mg/kg po; set-up: dose 12.3 mg/kg; procedure, shortened: as §3
[8] = molecular target: T1, Angiotensin-converting enzyme (Rattus norvegicus); assay: Compound was tested for plasma inhibition of Angiotensin I converting enzyme activity in the conscious rat. Expressed as Inhibition of AI pressor response at 2 hr at a dose of 12.3 mg/kg po; set-up: dose 12.3 mg/kg; procedure, shortened: as §3
[9] = molecular target: T1, Angiotensin-converting enzyme (Rattus norvegicus); assay: Compound was tested for plasma inhibition of Angiotensin I converting enzyme activity in the conscious rat. Expressed as Inhibition of AI pressor response at 4 hr at a dose of 13.4 mg/kg po; set-up: dose 13.4 mg/kg; procedure, shortened: as §2
[10] = molecular target: T1, Angiotensin-converting enzyme (Rattus norvegicus); assay: Compound was tested for plasma inhibition of Angiotensin I converting enzyme activity in the conscious rat. Expressed as Inhibition of AI pressor response at 2 hr at a dose of 13.4 mg/kg po; set-up: dose 13.4 mg/kg; procedure, shortened: as §3
[11] = molecular target: T1, Angiotensin-converting enzyme (Rattus norvegicus); assay: Compound was tested for plasma inhibition of Angiotensin I converting enzyme activity in the conscious rat. Expressed as Inhibition of AI pressor response at 1 hr at a dose of 13.4 mg/kg po; set-up: dose 13.4 mg/kg; procedure, shortened: as §3
[12] = molecular target: T1, Angiotensin-converting enzyme (Rattus norvegicus); assay: Compound was tested for plasma inhibition of Angiotensin I converting enzyme activity in the conscious rat. Expressed as Inhibition of AI pressor response at 6 hr at a dose of 13.4 mg/kg po; set-up: dose 13.4 mg/kg; procedure, shortened: as §2
[13] = molecular target: T1, Angiotensin-converting enzyme (Rattus norvegicus); assay: Compound was tested for plasma inhibition of Angiotensin I converting enzyme activity in the conscious rat. Expressed as Inhibition of AI pressor response at 6 hr at a dose of 13.8 mg/kg po; set-up: dose 13.8 mg/kg; procedure, shortened: as §2
[14] = molecular target: T1, Angiotensin-converting enzyme (Rattus norvegicus); assay: Compound was tested for plasma inhibition of Angiotensin I converting enzyme activity in the conscious rat. Expressed as Inhibition of AI pressor response at 2 hr at a dose of 13.8 mg/kg po; set-up: dose 13.8 mg/kg; procedure, shortened: as §3
[15] = molecular target: T1, Angiotensin-converting enzyme (Rattus norvegicus); assay: Compound was tested for plasma inhibition of Angiotensin I converting enzyme activity in the conscious rat. Expressed as Inhibition of AI pressor response at 1 hr at a dose of 13.8 mg/kg po; set-up: dose 13.8 mg/kg; procedure, shortened: as §3
[16] = molecular target: T1, Angiotensin-converting enzyme (Rattus norvegicus); assay: Compound was tested for plasma inhibition of Angiotensin I converting enzyme activity in the conscious rat. Expressed as Inhibition of AI pressor response at 4 hr at a dose of 13.8 mg/kg po; set-up: dose 13.8 mg/kg; procedure, shortened: as §2
[17] = molecular target: T1, Angiotensin-converting enzyme (Rattus norvegicus); assay: Compound was tested for plasma inhibition of Angiotensin I converting enzyme activity in the conscious rat. Expressed as Inhibition of AI pressor response at 2 hr at a dose of 14.1 mg/kg po; set-up: dose 14.1 mg/kg; procedure, shortened: as §3
[18] = molecular target: T1, Angiotensin-converting enzyme (Rattus norvegicus); assay: Compound was tested for plasma inhibition of Angiotensin I converting enzyme activity in the conscious rat. Expressed as Inhibition of AI pressor response at 1 hr at a dose of 14.1 mg/kg po; set-up: dose 14.1 mg/kg; procedure, shortened: as §3

SMILES: CCCOc1ccc(C[C@H](NC(=O)C2(NC(=O)[C@H](SC(C)=O)C(C)C)CCCC2)C(=O)OCC)cc1
inhibition [5]: 68% | inhibition [6]: 90% | inhibition [7]: 72% | inhibition [8]: 80%

SMILES: CCOC(=O)[C@H](Cc1ccc(OC(=O)C(C)C)cc1)NC(=O)C1(NC(=O)[C@H](SC(C)=O)C(C)C)CCCC1
inhibition [9]: 63% | inhibition [10]: 75% | inhibition [11]: 73% | inhibition [12]: 46%

SMILES: CCCCOC(=O)[C@H](Cc1ccc(O)cc1)NC(=O)C1(NC(=O)[C@H](SC(=O)C2CCCCC2)C(C)C)CCCC1
inhibition [17]: 8% | inhibition [18]: -3%

Second part, the compound after the results:

inhibition [1]: 55% | inhibition [2]: 38% | inhibition [3]: 34% | inhibition [4]: 33%
SMILES: CCOC(=O)[C@H](Cc1ccc(O)cc1)NC(=O)C1(NC(=O)[C@H](SC(=O)C2CCCC2)C(C)C)CCCC1

inhibition [13]: 28% | inhibition [14]: 60% | inhibition [15]: 54% | inhibition [16]: 40%
SMILES: CCOC(=O)[C@H](Cc1ccc(O)cc1)NC(=O)C1(NC(=O)[C@H](SC(=O)CN2CCOCC2)C(C)C)CCCC1
